Laboratory results published in ChEMBL document CHEMBL3120062, “Novel 8-(p-substituted-phenyl/benzyl)xanthines with selectivity for the A2A adenosine receptor possess bronchospasmolytic activity” (Eur J Med Chem, 2014).
pKi: −log10 of the molar value. Activity calls are given as the source filed them. The calls are words filed in the database; no cut-off is given here.

How the values were obtained:
Cavia porcellus [1] = experiment: Bronchospasmolytic activity in histamine aerosol-induced Dunkin-Hartley guinea pig assessed as duration of jerks at 50 mg/kg, po pretreated for 1 hr followed by histamine aerosol-challenge (reference value: 172 +/- 4 seconds); type: functional
Cavia porcellus [2] = experiment: Bronchospasmolytic activity in histamine aerosol-induced Dunkin-Hartley guinea pig assessed as survival at 50 mg/kg, po pretreated for 1 hr followed by histamine aerosol-challenge relative to control; type: functional
Summary of the method: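 Male Dunkin Hartley guinea pigs (250 ± 30 g), 4 per group, fasted overnight. Each animal was given test drug, theophylline or vehicle at 50 mg/kg by mouth in CMC + distilled water, 1 h before challenge. It was then exposed singly in a histamine chamber to 5 ml of 1% histamine aerosolised over 1 min. Onset, jerk duration, severity and death or survival were recorded. Survival is given as % of the group.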

Cavia porcellus [3] = experiment: Bronchospasmolytic activity in histamine aerosol-induced Dunkin-Hartley guinea pig assessed as time required for onset of bronchospasm at 50 mg/kg, po pretreated for 1 hr followed by histamine aerosol-challenge (reference value: 67 +/- 2 seconds); type: functional
Adenosine receptor A2b = target: T1, Adenosine receptor A2b (Homo sapiens, UniProt P29275); experiment: Binding affinity to human recombinant adenosine A2B receptor expressed in CHO cell membranes assessed as inhibition of NECA-stimulated adenylyl cyclase activity after 20 mins
T1 sequence (P29275 whole entry): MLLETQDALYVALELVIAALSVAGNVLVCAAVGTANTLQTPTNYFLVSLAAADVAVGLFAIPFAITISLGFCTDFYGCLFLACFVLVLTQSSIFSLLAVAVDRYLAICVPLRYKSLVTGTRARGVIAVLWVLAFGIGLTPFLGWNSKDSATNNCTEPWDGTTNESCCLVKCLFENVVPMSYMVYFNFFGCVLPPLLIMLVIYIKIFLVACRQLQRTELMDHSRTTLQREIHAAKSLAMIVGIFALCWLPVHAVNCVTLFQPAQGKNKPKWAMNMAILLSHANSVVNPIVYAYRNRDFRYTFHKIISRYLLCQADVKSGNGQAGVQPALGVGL
Summary of the method: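 Membranes from CHO cells stably expressing the human A2B receptor, prepared fresh by one 54,000 g spin and used immediately in 50 mM Tris/HCl pH 7.4. Concentration-dependent inhibition of NECA-stimulated adenylyl cyclase was measured with about 150,000 cpm [α-32P]ATP for 20 min. Ki was calculated from IC50 with the Cheng–Prusoff equation. Geometric means of 3–5 experiments.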

Adenosine receptor A2a = Adenosine receptor A2a (Homo sapiens, UniProt P29274); experiment: Displacement of [3H]-NECA from human recombinant adenosine A2A receptor expressed in CHO cell membranes after 3 hrs by microbeta counting analysis
Sequence of Adenosine receptor A2a (P29274 whole entry): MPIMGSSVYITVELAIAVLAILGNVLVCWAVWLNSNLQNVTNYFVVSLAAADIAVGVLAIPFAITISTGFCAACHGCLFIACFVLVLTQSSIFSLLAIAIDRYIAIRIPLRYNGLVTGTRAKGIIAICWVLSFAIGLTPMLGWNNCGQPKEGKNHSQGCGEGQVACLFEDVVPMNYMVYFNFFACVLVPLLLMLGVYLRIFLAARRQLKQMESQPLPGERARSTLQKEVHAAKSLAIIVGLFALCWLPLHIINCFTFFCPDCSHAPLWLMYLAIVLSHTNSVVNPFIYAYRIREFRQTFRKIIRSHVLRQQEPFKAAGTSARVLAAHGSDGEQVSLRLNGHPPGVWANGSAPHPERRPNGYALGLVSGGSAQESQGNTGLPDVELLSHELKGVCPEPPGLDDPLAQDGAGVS
Summary of the method: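 Crude membranes (10-50 µg protein) from CHO cells stably expressing the human A2A receptor, in 50 mM Tris/HCl pH 7.4. Incubated with [3H]NECA (10 nM) for 3 h at 25 °C, then filtered, washed with ice-cold buffer and scintillation counted. Nonspecific binding was defined with R-PIA. Ki came from non-linear curve fitting; geometric means of 3–5 experiments.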

Adenosine receptor A3 = target: T2, Adenosine receptor A3 (Homo sapiens, UniProt P0DMS8); experiment: Displacement of [3H]-HEMADO from human recombinant adenosine A3 receptor expressed in CHO cell membranes after 3 hrs by microbeta counting analysis
T2 sequence (P0DMS8 whole entry): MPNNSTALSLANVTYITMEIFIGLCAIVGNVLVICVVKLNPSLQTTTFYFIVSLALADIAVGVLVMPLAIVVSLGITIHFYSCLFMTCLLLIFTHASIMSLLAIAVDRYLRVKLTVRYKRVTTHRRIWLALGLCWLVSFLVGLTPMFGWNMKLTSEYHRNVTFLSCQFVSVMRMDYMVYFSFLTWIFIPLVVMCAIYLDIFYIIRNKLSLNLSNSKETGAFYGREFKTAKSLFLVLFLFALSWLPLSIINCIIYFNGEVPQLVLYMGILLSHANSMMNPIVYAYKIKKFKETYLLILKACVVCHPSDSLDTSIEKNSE
Summary of the method: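 Human A3 receptor in stably transfected CHO cell membranes (10-50 µg protein), resuspended in 50 mM Tris/HCl, 10 mM MgCl2, 1 mM EDTA, pH 8.25. Incubated with [3H]HEMADO (1 nM) for 3 h at 25 °C, then filtered, washed and scintillation counted. Nonspecific binding was defined with R-PIA. Ki came from non-linear curve fitting; geometric means of 3–5 experiments.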

Adenosine receptor A1 = target: T3, Adenosine receptor A1 (Homo sapiens, UniProt P30542); experiment: Displacement of [3H]-CCPA from human recombinant adenosine A1 receptor expressed in CHO cell membranes after 3 hrs by microbeta counting analysis
T3 sequence (P30542 whole entry): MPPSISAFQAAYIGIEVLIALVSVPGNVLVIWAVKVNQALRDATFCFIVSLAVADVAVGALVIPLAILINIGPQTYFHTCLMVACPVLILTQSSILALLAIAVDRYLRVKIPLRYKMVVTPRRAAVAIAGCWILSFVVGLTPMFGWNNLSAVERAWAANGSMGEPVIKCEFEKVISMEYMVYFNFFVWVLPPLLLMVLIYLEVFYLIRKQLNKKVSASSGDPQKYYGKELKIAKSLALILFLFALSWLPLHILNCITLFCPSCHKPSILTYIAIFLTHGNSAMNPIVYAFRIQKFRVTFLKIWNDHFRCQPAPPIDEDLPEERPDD
Summary of the method: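 Human A1 receptor stably expressed in CHO cells. Crude membranes (10-50 µg protein) in 50 mM Tris/HCl pH 7.4 were incubated with [3H]CCPA (1 nM) for 3 h at 25 °C, then filtered, washed with ice-cold buffer and counted by scintillation. Nonspecific binding was defined with theophylline. Ki came from non-linear curve fitting; geometric means of 3–5 experiments.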

Homo sapiens [4] = species: Homo sapiens; experiment: Selectivity ratio of Ki for human recombinant adenosine A2B receptor to Ki for human recombinant adenosine A2A receptor
Homo sapiens [5] = species: Homo sapiens; experiment: Selectivity ratio of Ki for human recombinant adenosine A3 receptor to Ki for human recombinant adenosine A2A receptor
Homo sapiens [6] = species: Homo sapiens; experiment: Selectivity ratio of Ki for human recombinant adenosine A1 receptor to Ki for human recombinant adenosine A2A receptor
Cavia porcellus [7] = experiment: Bronchospasmolytic activity in histamine aerosol-induced Dunkin-Hartley guinea pig assessed as severity of bronchospasm at 50 mg/kg, po pretreated for 1 hr followed by histamine aerosol-challenge; type: functional, organism-based; parameters: dose 50 mg/kg

Structure (SMILES)	Time (Cavia porcellus [1]) [s]	survival at 50 mg/kg (Cavia porcellus [2]) [%]	Time (Cavia porcellus [3]) [s]	pKi (Adenosine receptor A2b)	pKi (Adenosine receptor A2a)	pKi (Adenosine receptor A3)	pKi (Adenosine receptor A1)	Ratio Ki (Homo sapiens [4])	Ratio Ki (Homo sapiens [5])	Ratio Ki (Homo sapiens [6])	Activity (Cavia porcellus [7])
Cn1c(=O)c2nc[nH]c2n(C)c1=O.O [THEOPHYLLINE]	89	100	92								
Cn1c(=O)c2[nH]c(Cc3ccc(OCCCCl)cc3)nc2n(C)c1=O	44	50	75	< 5.00	< 5.00	< 4.52	< 4.52				
CN(C)CCOc1ccc(-c2nc3c([nH]2)c(=O)n(C)c(=O)n3C)cc1	39	100	111	5.31	6.40	5.03	5.74	12	24	4.6	
Cn1c(=O)c2[nH]c(-c3ccc(OCCCn4ccnc4)cc3)nc2n(C)c1=O	71	75	108	5.98	7.38	5.64	6.05	25	54	21	
Cn1c(=O)c2[nH]c(-c3ccc(OCCN4CCOCC4)cc3)nc2n(C)c1=O	45	100	104	5.87	6.51	5.56	5.59	4.3	8.8	8.3	
Cn1c(=O)c2[nH]c(-c3ccc(OCCC4CCNCC4)cc3)nc2n(C)c1=O	22	75	121	5.54	6.54	5.19	5.88	10	22	4.6	
Cn1c(=O)c2[nH]c(-c3ccc(OC4CCCC4)cc3)nc2n(C)c1=O	35	50	72	6.00	7.14	< 5.00	< 4.52	14	> 420	> 420	
Cn1c(=O)c2[nH]c(-c3ccc(OCCCCl)cc3)nc2n(C)c1=O	30	100	114	< 5.00	7.35	< 4.52	< 5.00	> 220	> 670	> 220	
Cn1c(=O)c2[nH]c(Cc3ccc(OCCCN4CCC5(CC4)OCCO5)cc3)nc2n(C)c1=O	23	50	73	< 5.00	5.09	< 4.52	< 4.52	> 1.2	> 3.7	> 3.7	
CCN(CC)CCOc1ccc(-c2nc3c([nH]2)c(=O)n(C)c(=O)n3C)cc1	49	75	115	5.59	6.60	5.17	5.80	10	27	6.4	
Cn1c(=O)c2[nH]c(Cc3ccc(OCCCN4CCOCC4)cc3)nc2n(C)c1=O		100	108	< 5.00	< 5.00	< 4.52	< 4.52				
Cn1c(=O)c2[nH]c(-c3ccc(OCCCN4CCN(Cc5ccccc5Cl)CC4)cc3)nc2n(C)c1=O		100	109	6.77	6.92	5.16	5.73	1.4	57	15	Active
Cn1c(=O)c2[nH]c(Cc3ccc(OCCCn4ccnc4)cc3)nc2n(C)c1=O		50	83	< 5.00	5.50	< 4.52	< 4.52	> 3.2	> 9.5	> 9.5	
Cn1c(=O)c2[nH]c(-c3ccc(OCCN4CCCC4)cc3)nc2n(C)c1=O	32	100	111	5.71	6.70	5.34	5.92	9.9	23	6	
